These results are taken from ChEMBL document CHEMBL1165970, “Design, synthesis and biological evaluation of trans 2-(thiophen-2-yl)vinyl heteroaromatic iodides” (2010).

The subject of assay [1] is LNCaP. As to the kind of experiment: Growth inhibition of human LNCAP cells after 3 days by MTT assay. Type of assay: functional. The conditions noted are these: 72 h. The method in brief:
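LNCap prostate adenocarcinoma cells were grown in RPMI 1640 with 10% heat-inactivated FBS, 2 mM L-alanyl-L-glutamine and penicillin-streptomycin at 37 °C under 5% CO2. Cells were plated, then treated 24 h later at 0.01–100 µM final against untreated controls. MTT was read at 570 nm after 3 days, averaging 8 wells. GI50 was derived by the NCI formula 100×(T−T0)/(C−T0)=50.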

Assay [2] has as its system MCF7. Briefly: Growth inhibition of human MCF7 cells after 3 days by MTT assay. Type of assay: functional. Particulars: MCF7, 72 h. In a few lines: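 MCF-7 mammary adenocarcinoma cells were grown in DMEM (1.0 g/L D-glucose) with 10% heat-inactivated FBS, 2 mM L-alanyl-L-glutamine and penicillin-streptomycin at 37 °C under 5% CO2. Compounds were added 24 h after plating (0.01–100 µM final), with untreated controls. After 3 days, MTT was read at 570 nm; each value is the mean of 8 wells. GI50 was calculated per NCI, 100×(T−T0)/(C−T0)=50.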

As a reminder, the GI50 is the concentration at which growth is held to half of that of the control. A lower GI50 goes with greater sensitivity of the cells. As for `C[n+]1ccccc1/C=C/c1ccc(-c2ccccc2)s1`, the GI50 in assay [1] was 33.9 µM; in assay [2] it was 8.32 µM.
On to `Cn1cccc1/C=C/c1n(C)cc[n+]1C`, for which the GI50 in assay [2] is 100 µM.
Broadly, the LC50 is the concentration lethal to half of the exposed cells or organisms. Higher therefore signals a less lethal substance. In assay [1], `C[n+]1ccccc1/C=C/c1cc(-c2ccccc2)cs1` had a GI50 of 7.59 µM and an LC50 of 69.2 µM. In assay [2], this compound had a GI50 of 0.525 µM and an LC50 of 77.6 µM.
`Cn1c(/C=C/c2cccc[n+]2C)cc2ccccc21` gave a GI50 in assay [2] of 15.1 µM.
For the compound `Cn1cc[n+](C)c1/C=C/c1ccc(-c2cccs2)s1`, the GI50 in assay [1] was 6.03 µM; in assay [2], 4.68 µM.
In the same order, the values of `Cn1cc[n+](C)c1/C=C/c1cc(-c2ccccc2)cs1` are 20 µM and 1 µM.
Consider `Cn1cc[n+](C)c1/C=C/c1ccc(-c2ccccc2)s1`, for which the figures for the GI50 in assay [1] and in assay [2] were 8.32 µM and 1.45 µM, respectively.
In assay [2], `Cn1cc[n+](C)c1/C=C/c1ccc(Br)s1` had a GI50 of 14.5 µM.
